Measurements reported in ChEMBL document CHEMBL5149984, “Discovery of HN37 as a Potent and Chemically Stable Antiepileptic Drug Candidate” (J Med Chem, 2021).

Assays:
[1] = Neurotoxicity in Kunming mouse assessed as motor impairment rate at 300 mg/kg, po after 1 hr by rotarod test; type: toxicity, organism-based; conditions: in vivo
In short: (§1)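 Male KM mice dosed intragastrically with compound freshly suspended in 0.5% CMC-Na. Rotarod performance scored 1 h after dosing as the fraction of animals showing motor impairment. Fisher's exact test versus vehicle; TD50 from nonlinear dose−response fit.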

[2] = system: Mus musculus; assay: Anticonvulsant activity in MES induced Kunming mouse model of seizure at 100 mg/kg, po; type: functional
In short: (§2)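 MES test in male KM mice. Compounds freshly suspended in 0.5% CMC-Na and given by gavage at 20 mL/kg; 160 V stimulus through ear clips. Protection scored as absence of hindlimb tonic extension; time course at 0.25, 0.5, 1 and 2 h, otherwise tested at 1 h. ED50 from dose−response by nonlinear regression; Fisher's exact test versus vehicle.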

[3] = Tmax in Sprague-Dawley rat blood at 6 mg/kg, po measured upto 24 hrs by LC-MS/MS method; type: ADME, organism-based
In short: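 Male SD rats (180–220 g) dosed orally at 2, 6 and 20 mg/kg, handled like the mice: fasting, 5% DMSO/5% Tween 80/saline vehicle, acetonitrile extraction, LC-MS/MS of plasma. In a separate set at 6 mg/kg p.o., blood and brain were sampled together.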

[4] = molecular target: Cytochrome P450 2B6 (Homo sapiens, UniProt P20813); assay: Time dependent inhibition of human liver microsome CYP2B6 preincubated for 0.5 hrs in presence of NADPH followed by substrate addition by LC-MS/MS method; type: ADME, microsomes
In short: (§3)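 Human liver microsomes preincubated 0.5 h with 0.10–50 μM test compound, with or without NADPH, then CYP-specific probe substrate added and incubation continued. Metabolite measured by LC-MS/MS; % activity remaining relative to no-compound control; IC50 fitted by Probit model. For CYP3A4, midazolam 1′-hydroxylation and testosterone 6β-hydroxylation were read separately.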

[5] = Neurotoxicity in Kunming mouse assessed as motor impairment rate at 200 mg/kg, po after 1 hr by rotarod test; type: toxicity, organism-based; conditions: in vivo; in short: as §1
[6] = Metabolic stability in human liver microsomes assessed as half life; type: ADME, Microsome
[7] = molecular target: CYP2C19 (Homo sapiens, UniProt P33261); assay: Inhibition of human liver microsome CYP2C19 at 0.10 to 50 uM preincubated with NADPH for 0.5 hrs followed by substrate addition by LC-MS/MS method relative to control; type: ADME; conditions: liver microsomes, dose 0.1-50 µM
[8] = Cmax in Kunming mouse plasma at 5 mg/kg, po measured upto 24 hrs by LC-MS/MS method; type: ADME, organism-based; parameters: dose 5 mg/kg, time < 24 hrs, route po
In short: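 KM male mice (18−24 g), fasted 12 h before and 2 h after dosing. HN37 given orally at 5 mg/kg in 5% DMSO/5% Tween 80/90% saline, or iv at 2 mg/kg after dilution in saline with 1% Tween 80; n = 3 per time point. Blood sampled 0.25–24 h (from 0.083 h after iv); whole brain taken after oral dosing. Plasma and brain extracted with acetonitrile, quantified by LC−MS/MS; AUC0−t by trapezoidal method.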

[9] = Ratio of TD50 for Kunming mouse to ED50 for anticonvulsant activity in Kunming mouse; type: toxicity; conditions: read-out: Ratio TD50/ED50
In short: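 KM mice given compound orally as a fresh 0.5% CMC-Na suspension (20 mL/kg), tested 1 h later. ED50 from the MES test (protection from hindlimb tonic extension; ear-clip stimulus 160 V). TD50 from the rotarod test as motor impairment. Both from dose–response nonlinear regression with 95% CI.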

[10] = Ratio of AUC(0 to t) in Sprague-Dawley rat brain to plasma at 6 mg/kg, po measured upto 24 hrs by LC-MS/MS method; type: ADME, organism-based; conditions: brain and plasma
In short: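 Male SD rats (180−220 g) given single oral doses of 2, 6 and 20 mg/kg; handled as in the mouse PK study (fasted 12 h before and 2 h after dosing, 5% DMSO/5% Tween 80/90% saline formulation). In a separate 6 mg/kg p.o. set, blood and brain were sampled together. Plasma and brain levels by LC−MS/MS.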

[11] = system: Mus musculus; assay: Anticonvulsant activity in MES induced Kunming mouse model of seizure at 5 mg/kg, po after 1 hr; type: functional; in short: as §2
[12] = molecular target: CYP2B6 (Homo sapiens, UniProt P20813); assay: Ratio of IC50 for human liver microsome CYP2B6 in absence of NADPH to IC50 for human liver microsome CYP2B6 in presence of NADPH; conditions: liver microsomes, read-out: Ratio IC50
[13] = molecular target: T1, Potassium voltage-gated channel subfamily KQT member 1 (Homo sapiens, UniProt P51787); assay: Agonist activity at human KCNQ1 channel expressed in CHO cells assessed as amplitude change of outward current at 0.1 uM by patch clamp method; type: cell-based
T1 sequence (P51787 whole entry): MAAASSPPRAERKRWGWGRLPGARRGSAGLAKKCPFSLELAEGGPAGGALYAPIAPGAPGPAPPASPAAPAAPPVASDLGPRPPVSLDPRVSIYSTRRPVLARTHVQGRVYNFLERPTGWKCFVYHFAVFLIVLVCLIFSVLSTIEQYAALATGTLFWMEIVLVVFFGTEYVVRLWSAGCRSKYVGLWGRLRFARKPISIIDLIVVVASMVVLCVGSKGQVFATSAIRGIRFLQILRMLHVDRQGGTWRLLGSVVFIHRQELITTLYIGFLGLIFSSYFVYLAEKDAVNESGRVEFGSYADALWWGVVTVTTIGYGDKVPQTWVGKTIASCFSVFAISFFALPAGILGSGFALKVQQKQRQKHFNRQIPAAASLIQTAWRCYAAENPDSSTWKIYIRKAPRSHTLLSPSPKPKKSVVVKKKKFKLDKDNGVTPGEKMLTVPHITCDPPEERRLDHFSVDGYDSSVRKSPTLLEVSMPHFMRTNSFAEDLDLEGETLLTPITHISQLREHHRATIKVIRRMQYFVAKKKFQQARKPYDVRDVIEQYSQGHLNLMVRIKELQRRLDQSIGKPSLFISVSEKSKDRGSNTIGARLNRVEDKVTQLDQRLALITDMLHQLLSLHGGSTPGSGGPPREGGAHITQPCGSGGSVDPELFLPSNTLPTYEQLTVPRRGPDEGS
In short: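 Whole-cell patch clamp at room temperature on CHO cells (DMEM/F12, 10% FBS) transiently co-transfected with EGFP and hKCNQ1, rKCNQ2, rKCNQ3 A278T, hKCNQ4 or hKCNQ5; KCNQ2/3 at 1:1 cDNA ratio. Pipette solution 145 mM KCl, 5 mM MgATP, pH 7.3; bath 140 mM NaCl, 5 mM KCl, pH 7.4, under perfusion. V1/2 from Boltzmann fits; I/I0 is current amplitude with versus without compound; n = 4−6.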

[14] = molecular target: CYP2D6 (Homo sapiens, UniProt P10635); assay: Ratio of IC50 for human liver microsome CYP2D6 in absence of NADPH to IC50 for human liver microsome CYP2D6 in presence of NADPH; conditions: liver microsomes, read-out: Ratio IC50
[15] = molecular target: Cytochrome P450 3A4 (Homo sapiens, UniProt P08684); assay: Time dependent inhibition of human liver microsome CYP3A4 preincubated for 0.5 hrs in presence or absence of NADPH followed by midazolam addition by LC-MS/MS method; type: ADME, microsomes; in short: as §3
Sequence of Cytochrome P450 3A4 (P08684 whole entry): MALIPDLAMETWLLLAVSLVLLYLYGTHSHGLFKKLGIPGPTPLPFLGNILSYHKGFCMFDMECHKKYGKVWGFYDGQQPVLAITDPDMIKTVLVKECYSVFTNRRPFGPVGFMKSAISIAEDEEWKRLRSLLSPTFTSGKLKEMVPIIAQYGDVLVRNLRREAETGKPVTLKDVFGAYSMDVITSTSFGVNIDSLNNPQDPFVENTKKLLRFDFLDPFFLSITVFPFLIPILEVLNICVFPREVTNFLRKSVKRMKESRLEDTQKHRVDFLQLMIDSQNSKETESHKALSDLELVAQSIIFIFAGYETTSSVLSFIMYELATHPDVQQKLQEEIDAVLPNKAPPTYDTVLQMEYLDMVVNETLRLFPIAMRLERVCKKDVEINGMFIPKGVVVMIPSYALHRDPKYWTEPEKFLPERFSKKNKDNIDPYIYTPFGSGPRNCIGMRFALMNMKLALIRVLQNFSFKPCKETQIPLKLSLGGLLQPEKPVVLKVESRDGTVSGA

Sequence of Cytochrome P450 2B6 (P20813 whole entry): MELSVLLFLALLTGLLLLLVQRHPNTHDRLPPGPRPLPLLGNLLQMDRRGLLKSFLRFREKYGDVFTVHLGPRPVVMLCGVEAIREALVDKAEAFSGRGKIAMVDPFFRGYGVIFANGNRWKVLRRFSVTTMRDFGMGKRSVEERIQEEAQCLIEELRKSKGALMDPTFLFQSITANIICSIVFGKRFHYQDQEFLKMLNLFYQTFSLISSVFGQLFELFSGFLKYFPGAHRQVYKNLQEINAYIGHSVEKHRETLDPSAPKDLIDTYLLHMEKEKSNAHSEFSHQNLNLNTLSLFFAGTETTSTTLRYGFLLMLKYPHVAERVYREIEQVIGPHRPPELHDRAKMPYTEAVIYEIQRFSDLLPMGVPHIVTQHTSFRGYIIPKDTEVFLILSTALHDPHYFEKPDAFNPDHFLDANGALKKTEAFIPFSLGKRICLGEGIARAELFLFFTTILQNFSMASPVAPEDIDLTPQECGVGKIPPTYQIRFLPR
Sequence of CYP2B6 (P20813 whole entry): as above
Sequence of CYP2D6 (P10635 whole entry): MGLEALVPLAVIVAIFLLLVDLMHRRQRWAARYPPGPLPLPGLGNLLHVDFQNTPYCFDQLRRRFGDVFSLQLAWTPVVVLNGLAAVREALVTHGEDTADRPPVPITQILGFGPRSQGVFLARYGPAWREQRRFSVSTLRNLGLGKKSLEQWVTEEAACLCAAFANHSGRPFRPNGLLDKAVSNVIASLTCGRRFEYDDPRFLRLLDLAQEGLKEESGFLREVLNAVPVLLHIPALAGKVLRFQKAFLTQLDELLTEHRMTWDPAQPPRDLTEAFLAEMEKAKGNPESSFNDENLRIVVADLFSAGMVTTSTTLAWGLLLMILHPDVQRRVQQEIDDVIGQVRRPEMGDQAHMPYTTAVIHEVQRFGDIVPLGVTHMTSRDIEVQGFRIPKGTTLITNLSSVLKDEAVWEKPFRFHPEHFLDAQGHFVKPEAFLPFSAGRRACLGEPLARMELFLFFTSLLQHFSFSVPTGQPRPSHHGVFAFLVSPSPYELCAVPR
Sequence of CYP2C19 (P33261 whole entry): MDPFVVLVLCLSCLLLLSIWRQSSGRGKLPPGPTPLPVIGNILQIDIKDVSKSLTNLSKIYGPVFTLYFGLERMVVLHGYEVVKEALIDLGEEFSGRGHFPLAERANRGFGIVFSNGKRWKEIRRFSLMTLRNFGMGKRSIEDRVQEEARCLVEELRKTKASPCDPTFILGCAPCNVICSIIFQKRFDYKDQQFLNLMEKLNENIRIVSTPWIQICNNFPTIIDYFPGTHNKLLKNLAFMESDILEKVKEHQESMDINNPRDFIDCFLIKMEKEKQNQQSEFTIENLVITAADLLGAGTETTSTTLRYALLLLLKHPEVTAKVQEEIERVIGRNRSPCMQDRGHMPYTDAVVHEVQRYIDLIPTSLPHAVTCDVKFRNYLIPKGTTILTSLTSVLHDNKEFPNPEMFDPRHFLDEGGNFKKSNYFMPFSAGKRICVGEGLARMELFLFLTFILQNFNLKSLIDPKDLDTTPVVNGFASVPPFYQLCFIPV

Row | SMILES | Activity [1] | Activity [2] | Tmax [3] | IC50 [4] | Activity [5] | half-life [6] | inhibition at 0.5 h, up to 50 µM [7] | Cmax [8] | selectivity ratio [9] | Kp at 24 h [10] | Activity [11] | IC50 shift [12] | Activity [13] | IC50 shift [14] | IC50 [15]
1 | CCOC(=O)Nc1ccc(NCc2ccc(F)cc2)cc1N [EZOGABINE] | 100% | 87.5% | – | – | – | – | – | – | – | – | – | – | – | – | –
2 | C#CCN(Cc1ccc(F)cc1)c1cc(C)c(NC(=O)OC)c(C)c1 | – | – | 15 min | 5.76 µM | 100% | 27.7 min | < 25% | 134 ng/mL | 43.2 | 2.86 | 100% | > 1.5 | 0.99 | < 1.5 | > 50 µM
